ChEMBL document CHEMBL1125060, “Synthesis and biological evaluation of carbocyclic analogues of lyxofuranosides of 2-amino-6-substituted-purines and 2-amino-6-substituted-8-azapurines” (1990)
In brackets after ≈: the same amount, converted by molar mass.

Experiments:
[1] = tested on: Vero; assay: (§1) In vitro antiviral activity against herpes simplex virus type 1 (E-377 strain) in Vero host cell cultures; assay type: functional, Chlorocebus sabaeus
Procedure, shortened: (§2)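 CPE inhibition assay with HSV-1 strain E-377 replicating in Vero cells. ID50 is the minimum concentration (μg/mL) inhibiting CPE by 50%, from regression with semilog curve fitting. MTC is the minimum concentration (μg/mL) giving any cytotoxicity. TI is MTC divided by ID50.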

[2] = tested on: Vero; assay: Minimum concentration (ug/mL) for in vitro antiviral activity against herpes simplex virus type 1 (E-377 strain) in Vero host cell cultures; assay type: functional, Chlorocebus sabaeus; procedure, shortened: as §2
[3] = tested on: P388; assay: In vitro inhibition against P-388 mouse leukemia cells using growth inhibition assay at the concentration of 6.25 ug/mL; assay type: functional
Procedure, shortened: (§3)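 P-388 mouse leukemia cells in culture, by the National Cancer Institute protocol. Tested at 6.25-100 μg/mL and reported as percent growth inhibition. Carbocyclic adenosine is the positive control.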

[4] = tested on: P388; assay: In vitro inhibition against P-388 mouse leukemia cells using growth inhibition assay at the concentration of 25 ug/mL; assay type: functional; procedure, shortened: as §3
[5] = tested on: P388; assay: In vitro inhibition against P-388 mouse leukemia cells using growth inhibition assay at the concentration of 50 ug/mL; assay type: functional; procedure, shortened: as §3
[6] = tested on: MDCK; assay: Minimum concentration (ug/mL) for in vitro antiviral activity against influenza virus (type A0/PR/8/34) in Madin-Darby canine kidney (MDCK) host cell cultures; assay type: functional, Canis lupus familiaris
Procedure, shortened: (§4)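 MDCK host cell cultures infected with influenza A0/PR/8/34, scored for inhibition of virus-induced cytopathogenic effect (CPE). ID50 is the minimum drug concentration (μg/mL) that cut CPE by 50%, from semilog regression curve fitting. MTC is the minimum concentration (μg/mL) at which any cytotoxicity was seen. Therapeutic index is MTC divided by ID50.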

[7] = tested on: MDCK; assay: In vitro antiviral activity against influenza virus (type A0/PR/8/34) in Madin-Darby canine kidney (MDCK) host cell cultures; assay type: functional, Canis lupus familiaris
[8] = tested on: P388; assay: In vitro inhibition against P-388 mouse leukemia cells using growth inhibition assay at the concentration of 100 ug/mL; assay type: functional; procedure, shortened: as §3
[9] = tested on: P388; assay: In vitro inhibition against P-388 mouse leukemia cells using growth inhibition assay at the concentration of 12.5 ug/mL; assay type: functional; procedure, shortened: as §3
[10] = tested on: Vero; assay: In vitro antiviral activity against herpes simplex virus type 1 (E-377 strain) in Vero host cell cultures (MTC/ID50); assay type: functional, Chlorocebus sabaeus; procedure, shortened: as §2
[11] = tested on: Vero; assay: as §1; assay type: functional; settings: Chlorocebus sabaeus, read-out: ID50 (the source's name); procedure, shortened: as §2
[12] = tested on: MRC5; assay: Cytotoxicity against MRC5 (human diploid embryonic lung cells)cell monolayer cultures at the concentration of 32 uM; assay type: functional
[13] = tested on: MRC5; assay: Effect of compound on yields of human cytomegalovirus (HCMV) in MRC5 (human diploid embryonic lung cells)cell monolayer cultures at the concentration of 320 uM; assay type: functional
Procedure, shortened: (§5)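 Virus yield reduction assay with HCMV strain Ad169, passaged, titrated and assayed in MRC5 human diploid embryonic lung cells. Virus yields are read as PFU. Includes a virus control and a DHPG positive control.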

[14] = tested on: MRC5; assay: Effect of compound on yields of human cytomegalovirus (HCMV) in MRC5 (human diploid embryonic lung cells)cell monolayer cultures at the concentration of 10 uM; assay type: functional; procedure, shortened: as §5
[15] = tested on: MRC5; assay: Effect of compound on yields of human cytomegalovirus (HCMV) in MRC5 (human diploid embryonic lung cells)cell monolayer cultures at the concentration of 32 uM; assay type: functional; procedure, shortened: as §5
[16] = tested on: MRC5; assay: Cytotoxicity against MRC5 (human diploid embryonic lung cells)cell monolayer cultures at the concentration of 1000 uM; Slightly toxic; assay type: functional, cell-based
[17] = tested on: MRC5; assay: Cytotoxicity against MRC5 (human diploid embryonic lung cells) cell monolayer cultures by using MTT [3-(4,5-Dimethylthiazol-2-yl)-2,5-diphenyltetrazolium bromide]assay at the concentration of 1000 uM; assay type: functional
Procedure, shortened: (§6)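 MRC5 human diploid embryonic lung cell monolayers. Cytotoxicity is quantified by host-cell mitochondrial reduction of MTT to MTT formazan. It was run alongside the HCMV yield reduction assay.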

[18] = tested on: MRC5; assay: Cytotoxicity against MRC5 (human diploid embryonic lung cells) cell monolayer cultures by using MTT [3-(4,5-Dimethylthiazol-2-yl)-2,5-diphenyltetrazolium bromide]assay at the concentration of 320 uM; assay type: functional; procedure, shortened: as §6
[19] = tested on: MRC5; assay: Effect of compound on yields of human cytomegalovirus (HCMV) in MRC5 (human diploid embryonic lung cells)cell monolayer cultures at the concentration of 3.2 uM; assay type: functional; procedure, shortened: as §5
[20] = tested on: MRC5; assay: Cytotoxicity against MRC5 (human diploid embryonic lung cells) cell monolayer cultures at the concentration of 320 uM; Slightly toxic; assay type: functional, cell-based
[21] = tested on: MRC5; assay: Effect of compound treatment on yields of human cytomegalovirus (HCMV) in MRC5 (human diploid embryonic lung cells)cell monolayer cultures at the concentration of 1000 uM; assay type: functional; procedure, shortened: as §5
[22] = tested on: Vero; assay: as §1; assay type: functional, Chlorocebus sabaeus; remark: listed apart in the source
Procedure, shortened: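 CPE-inhibition assay: HSV-1 strain E-377 replicating in African green monkey kidney (Vero) cells. ID50 is the minimum drug concentration (μg/mL) giving 50% CPE inhibition, taken from semilog regression curve fitting. Cytotoxicity was scored as the minimum concentration (μg/mL) showing any toxicity (MTC). TI = MTC/ID50.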

[23] = tested on: MRC5; assay: Effect of compound on yields of human cytomegalovirus (HCMV) in MRC5 (human diploid embryonic lung cells)cell monolayer cultures at the concentration of 100 uM; assay type: functional; procedure, shortened: as §5
[24] = tested on: MRC5; assay: Cytotoxicity against MRC5 (human diploid embryonic lung cells)cell monolayer cultures by using MTT [3-(4,5-Dimethylthiazol-2-yl)-2,5-diphenyltetrazolium bromide]assay at the concentration of 100 uM; assay type: functional; procedure, shortened: as §6
[25] = tested on: MRC5; assay: Cytotoxicity against MRC5 (human diploid embryonic lung cells)cell monolayer cultures at the concentration of 100 uM; assay type: functional
[26] = tested on: MRC5; assay: Effect of compound on yields of human cytomegalovirus (HCMV) in MRC5 (human diploid embryonic lung cells)cell monolayer cultures at the concentration of 0 uM; assay type: functional; procedure, shortened: as §5
[27] = tested on: MRC5; assay: Cytotoxicity against MRC5 (human diploid embryonic lung cells)cell monolayer cultures by using MTT [3-(4,5-Dimethylthiazol-2-yl)-2,5-diphenyltetrazolium bromide]assay at the concentration of 32 uM; assay type: functional; procedure, shortened: as §6
[28] = tested on: MRC5; assay: Effect of compound treatment on yields of human cytomegalovirus (HCMV) in MRC5 (human diploid embryonic lung cells) monolayer cultures at the concentration of 32 uM; assay type: functional; procedure, shortened: as §5
[29] = tested on: MDCK; assay: In vitro antiviral activity against influenza virus (type A0/PR/8/34) in Madin-Darby canine kidney (MDCK) host cell cultures (MTC/ID50); assay type: functional, Canis lupus familiaris; procedure, shortened: as §4
[30] = tested on: MDCK; assay: In vitro minimum drug concentration that inhibited the influenza virus-induced cytopathogenic effects by 50% in Madin-Darby canine kidney (MDCK) host cell cultures; assay type: functional; settings: Canis lupus familiaris, read-out: ID50 (the source's name); procedure, shortened: as §4
[31] = tested on: Vero; assay: In vitro minimum drug concentration that inhibited herpes simplex virus type 1 (E-377 strain) virus-induced cytopathogenic effects by 50% in vero cells; assay type: functional; settings: Chlorocebus sabaeus, read-out: ID50 (the source's name); procedure, shortened: as §2
[32] = tested on: Vero; assay: In vitro minimum drug concentration that inhibited herpes simplex virus type 1 (E-377 strain)-induced cytopathogenic effects by 50% in vero cell cultures; assay type: functional; settings: Chlorocebus sabaeus, read-out: ID50 (the source's name); procedure, shortened: as §2

Nc1nc(Cl)c2nnn(C3CC(CO)C(O)C3O)c2n1 (centres undefined) was tested, and the Virus rating [1] was 0, the MTC [2] was 300.7 µg/mL and the inhibition at 6.25 µg/mL [3] was 0%. It also gave an inhibition at 25 µg/mL [4] of 14.2%, an inhibition at 50 µg/mL [5] of 40.1% and an MTC [6] of over 256.3 µg/mL. The Virus rating [7] was 0.3, the inhibition at 100 µg/mL [8] was 99.1% and the inhibition at 12.5 µg/mL [9] was 0%.
With Nc1ncnc2c1ncn2[C@@H]1C[C@H](CO)[C@@H](O)[C@H]1O [ARISTEROMYCIN] the inhibition at 6.25 µg/mL [3] was 100%, the inhibition at 25 µg/mL [4] was 100% and the inhibition at 50 µg/mL [5] was 100%. The inhibition at 100 µg/mL [8] was 100% and the inhibition at 12.5 µg/mL [9] was 100%.
In the case of Nc1ncnc2c1ncn2[C@@H]1O[C@H](CO)[C@@H](O)[C@@H]1O [VIDARABINE], the Virus rating [1] is reported as 2.4, the MTC [2] is reported as 26.8 µg/mL and the Therapeutic index [10] is reported as 5.6. For the same molecule, the IC50 [11] was 4.8 mg/L (≈ 18 µM).
In the case of Nc1nc(O)c2ncn(C3CC(CO)C(O)C3O)c2n1 (centres undefined), the Virus rating [1] is reported as 2.1, the Gross morphology [12] is reported as 0 and the HCMV yield [13] is reported as 2.5 log10 pfu/mL. It also gave an HCMV yield reduction [13] of 2.9 log10 pfu/mL, an HCMV yield [14] of 4.8 log10 pfu/mL and an HCMV yield reduction [14] of 0.6 log10 pfu/mL. It also gave an HCMV yield [15] of 4.2 log10 pfu/mL, an HCMV yield reduction [15] of 1.2 log10 pfu/mL and an MTC [2] of over 299.3 µg/mL. For the same molecule, the Gross morphology [16] was “Toxic”, the Control [17] was 88% and the Control [18] was 93%. For the same molecule, the HCMV yield [19] was 4.9 log10 pfu/mL, the HCMV yield reduction [19] was 0.5 log10 pfu/mL and the Gross morphology [20] was “Toxic”. It also gave an inhibition at 6.25 µg/mL [3] of 0%, an inhibition at 25 µg/mL [4] of 42.1% and an HCMV yield [21] of under 0.6 log10 pfu/mL. For the same molecule, the HCMV yield reduction [21] was over 4.8 log10 pfu/mL, the TI [22] was over 3.6 and the HCMV yield [23] was 3.7 log10 pfu/mL. The HCMV yield reduction [23] was 1.7 log10 pfu/mL, the Control [24] was 97% and the Gross morphology [25] was 0. For the same molecule, the IC50 [11] was 83.4 mg/L (≈ 297 µM), the inhibition at 50 µg/mL [5] was 58.4% and the HCMV yield [26] was 5.4 log10 pfu/mL. For the same molecule, the Virus rating [7] was 0, the Control [27] was 103% and the inhibition at 100 µg/mL [8] was 71.6%. The inhibition at 12.5 µg/mL [9] was 9.1%.
Nc1nc2c(ncn2COC(CO)CO)c(=O)[nH]1 [GANCICLOVIR] was tested, and the HCMV yield [28] was 2.4 log10 pfu/mL and the HCMV yield reduction [28] was 3 log10 pfu/mL.
Work on Nc1nc(O)c2nnn(C3CC(CO)C(O)C3O)c2n1 (centres undefined) yielded a Virus rating [1] of 0, an MTC [2] of 300.3 µg/mL and an inhibition at 6.25 µg/mL [3] of 0%. It also gave an inhibition at 25 µg/mL [4] of 5%, an inhibition at 50 µg/mL [5] of 27.4% and an MTC [6] of 95 µg/mL. For the same molecule, the Virus rating [7] was 0.2, the inhibition at 100 µg/mL [8] was 63.9% and the inhibition at 12.5 µg/mL [9] was 0%.
Molecule NC(=O)c1ncn([C@@H]2O[C@H](CO)[C@@H](O)[C@H]2O)n1 [RIBAVIRIN] has an MTC [6] of 32 µg/mL, a Virus rating [7] of 3.4 and a Therapeutic index [29] of 10.3. The IC50 [30] was 3.1 mg/L (≈ 12.7 µM).
In the case of Nc1nc2c(ncn2COCCO)c(=O)[nH]1 [ACYCLOVIR], the Virus rating [1] is reported as 6.2, the MTC [2] is reported as over 255.2 µg/mL and the Therapeutic index [10] is reported as over 240.3. The IC50 [31] was 0.9 mg/L (≈ 4 µM).
For Nc1nc(N)c2ncn(C3CC(CO)C(O)C3O)c2n1 (centres undefined), the Virus rating [1] was 0.6 VR, the MTC [2] was 280.3 µg/mL and the IC50 [32] was 195 mg/L (≈ 696 µM). The inhibition at 6.25 µg/mL [3] was 0%, the inhibition at 25 µg/mL [4] was 0% and the Therapeutic index [10] was 1.4. It also gave an inhibition at 50 µg/mL [5] of 11.3%, a Virus rating [7] of 0 and an inhibition at 100 µg/mL [8] of 42.3%. The inhibition at 12.5 µg/mL [9] was 0%.
For Nc1nc(Cl)c2ncn(C3CC(CO)C(O)C3O)c2n1 (centres undefined), the Virus rating [1] was 0, the MTC [2] was 299.7 µg/mL and the inhibition at 6.25 µg/mL [3] was 0%. For the same molecule, the inhibition at 25 µg/mL [4] was 0%, the inhibition at 50 µg/mL [5] was 0% and the Virus rating [7] was 0. It also gave an inhibition at 100 µg/mL [8] of 2.8% and an inhibition at 12.5 µg/mL [9] of 0%.
In the case of Nc1nc(N)c2nnn(C3CC(CO)C(O)C3O)c2n1 (centres undefined), the Virus rating [1] is reported as 0, the MTC [2] is reported as over 294.8 µg/mL and the inhibition at 6.25 µg/mL [3] is reported as 0%. It also gave an inhibition at 25 µg/mL [4] of 12.2%, an inhibition at 50 µg/mL [5] of 31.5% and a Virus rating [7] of 0. The inhibition at 100 µg/mL [8] was 58.4% and the inhibition at 12.5 µg/mL [9] was 0%.
